According to ChEMBL document CHEMBL1125378, “alpha-Methyl polyamines: metabolically stable spermidine and spermine mimics capable of supporting growth in cells depleted of polyamines” (J Med Chem, 1992):
Where “and” joins values, the source holds several entries; their conditions need not be identical. Equal entries are not always repeated.

How the values were obtained:
[1] = Retention time was determined; format: ADME
[2] = tested on: HT-29; test: Compound level in 72 hr DFMO (5 mM)-treated HT-29 cells after exposure to 25 uM 1,12-dimethylspermine; format: functional, cell-based; settings: Homo sapiens, in the assay text read “120 hr” for “72 hr”
Outline: (§1)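 HT29 experiment B: 5 mM DFMO for 120 h before addition and throughout a further 96 h; refed at 96 h. Cells without DFMO cultured 96 h in total. Polyamines measured as nmol/mg protein (detection limit 0.2). SD from at least four separate experiments.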

[3] = tested on: HT-29; test: Compound level in 72 hr DFMO (5 mM)-treated HT-29 cells after exposure to 10 uM 1,12-dimethylspermine; format: functional, cell-based; settings: Homo sapiens, in the assay text read “120 hr” for “72 hr”; outline: as §1
[4] = tested on: SV3T3; test: Compound level in 72 hr DFMO (5 mM)-treated SV3T3 cells after exposure to 1 uM 1,12-dimethylspermine; settings: Mus musculus
[5] = tested on: SV3T3; test: Compound level in 96 hr DFMO (5 mM)-treated SV3T3 cells after exposure to 25 uM 1,12-dimethylspermine; format: functional, cell-based; settings: Mus musculus
[6] = tested on: SV3T3; test: Compound level in 96 hr DFMO (5 mM)-treated SV3T3 cells after exposure to 10 uM 1,12-dimethylspermine; format: functional, cell-based; settings: Mus musculus
[7] = tested on: L1210; test: Compound level in 72 hr DFMO (5 mM)-treated L1210 cells after exposure to 10 uM 1,12-dimethylspermine; format: functional, cell-based; settings: Mus musculus
Outline: (§2)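 L1210 cells held in 5 mM DFMO for 72 h before polyamine addition and through a further 72 h, refed at 72 h; controls without DFMO cultured 72 h in total. Intracellular polyamines reported as nmol/mg protein (detection limit 0.2). Mean ± SD from at least four separate experiments.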

[8] = tested on: SV3T3; test: Compound level in 72 h DFMO (5 mM)-treated SV3T3 cells after exposure to 10 uM 1-methylspermidine; format: functional, cell-based; settings: Mus musculus
Outline: (§3)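 SV-3T3 fibroblasts (experiment A) held in 5 mM DFMO for 72 h before polyamine addition and throughout a further 72 h. Intracellular polyamines expressed as nmol/mg protein (detection limit 0.05). SD from at least four separate experiments, or duplicate where no SD is given.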

[9] = tested on: SV3T3; test: Compound level in 72 hr DFMO (5 mM)-treated SV3T3 cells after exposure to 1 uM 1-methylspermidine; format: functional, cell-based; settings: Mus musculus; outline: as §3
[10] = tested on: HT-29; test: Compound level in DFMO-treated HT-29 cells after 72 h; format: functional, cell-based; settings: Homo sapiens
Outline: (§4)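 HT29 cells pretreated with 5 mM DFMO for 120 h, then polyamine added and culture continued with DFMO for 72 h (experiment A); refed at 96 h. Cellular polyamine content given as nmol/mg protein (detection limit 0.2). SD from at least four separate experiments.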

[11] = tested on: HT-29; test: Compound level in 72 hr DFMO (5 mM)-treated HT-29 cells after exposure to 10 uM 1-methylspermidine; format: functional, cell-based; settings: Homo sapiens; outline: as §4
[12] = tested on: SV3T3; test: Compound level in 72 hr DFMO (5 mM)-treated SV3T3 cells after exposure to 10 uM spermine; format: functional, cell-based; settings: Mus musculus; outline: as §3
[13] = tested on: HT-29; test: Compound level in HT-29 cells after 72 h; format: functional, cell-based; settings: Homo sapiens
[14] = tested on: HT-29; test: Compound level in 72 hr DFMO (5 mM)-treated HT-29 cells after exposure to 10 uM spermine; format: functional, cell-based; settings: Homo sapiens; outline: as §4
[15] = tested on: HT-29; test: Compound level in 72 hr DFMO (5 mM)-treated HT-29 cells after exposure to 25 uM 1-methylspermine; format: functional, cell-based; settings: Homo sapiens; outline: as §4
[16] = tested on: L1210; test: Compound level in 72 h DFMO (5 mM)-treated L1210 cells after exposure to 10 uM spermine; format: functional, cell-based; settings: Mus musculus; outline: as §2
[17] = tested on: SV3T3; test: Compound level in 72 hr DFMO (5 mM)-treated SV3T3 cells after exposure to 1 uM 1-methylspermine; format: functional, cell-based; settings: Mus musculus; outline: as §3
[18] = tested on: SV3T3; test: Compound level in 72 hr DFMO (5 mM)-treated SV3T3 cells after exposure to 10 uM 1-methylspermine; format: functional, cell-based; settings: Mus musculus; outline: as §3
[19] = tested on: HT-29; test: Compound level in 72 hr DFMO (5 mM)-treated HT-29 cells after exposure to 10 uM spermidine; format: functional, cell-based; settings: Homo sapiens; outline: as §4
[20] = species: Homo sapiens; test: Compound level in DFMO-treated HT-29 cells after 96 h; format: functional, cell-based; outline: as §1
[21] = tested on: HT-29; test: Compound level in 72 hr DFMO (5 mM)-treated HT-29 cells after exposure to 10 uM 1-methylspermine; format: functional, cell-based; settings: Homo sapiens; outline: as §4
[22] = tested on: L1210; test: Compound level in L1210 cells after 72 h; format: functional, cell-based; settings: Mus musculus; outline: as §2
[23] = tested on: L1210; test: Compound level in DFMO-treated L1210 cells at 0 h; format: functional, cell-based; settings: Mus musculus; outline: as §2
[24] = tested on: SV3T3; test: Compound level in 72 hr DFMO (5 mM)-treated SV3T3 cells after exposure to 10 uM spermidine; format: functional, cell-based; settings: Mus musculus; outline: as §3
[25] = tested on: L1210; test: Compound level in 72 hr DFMO (5 mM)-treated L1210 cells after exposure to 10 uM 1-methylspermidine; format: functional, cell-based; settings: Mus musculus; outline: as §2
[26] = tested on: SV3T3; test: Compound level in 72 hr DFMO (5 mM)-treated SV3T3 cells after exposure to 25 uM 1-methylspermidine; format: functional, cell-based; settings: Mus musculus; outline: as §3
[27] = tested on: HT-29; test: Compound level in DFMO-treated HT-29 cells at 0 h; format: functional, cell-based; settings: Homo sapiens
[28] = tested on: HT-29; test: Compound level in 96 hr DFMO (5 mM)-treated HT-29 cells after exposure to 10 uM spermine; format: functional, cell-based; settings: Homo sapiens
[29] = tested on: HT-29; test: Compound level in 72 hr DFMO (5 mM)-treated HT-29 cells after exposure to 25 uM 1-methylspermidine; format: functional, cell-based; settings: Homo sapiens; outline: as §4
[30] = tested on: SV3T3; test: Compound level in DFMO-treated SV3T3 cells at 0 h; format: functional, cell-based; settings: Mus musculus; outline: as §3
[31] = tested on: L1210; settings: Mus musculus
[32] = tested on: HT-29; test: Compound level in 72 hr DFMO (5 mM)-treated HT-29 cells after exposure to 15 uM spermine; format: functional, cell-based; settings: Homo sapiens; outline: as §4
[33] = tested on: SV3T3; settings: Mus musculus
[34] = tested on: SV3T3; settings: Mus musculus; remark: listed apart in the source
[35] = tested on: SV3T3; test: Compound level in 96 hr DFMO (5 mM)-treated SV3T3 cells after exposure to 25 uM spermine; format: functional, cell-based; settings: Mus musculus
[36] = tested on: SV3T3; test: Compound level in 96 hr DFMO (5 mM)-treated SV3T3 cells after exposure to 10 uM spermine; format: functional, cell-based; settings: Mus musculus
[37] = tested on: HT-29; test: Compound level in HT-29 cells after 96 h; format: functional, cell-based; settings: Homo sapiens; outline: as §1
[38] = tested on: SV3T3; test: Compound level in 72 hr DFMO (5 mM)-treated SV3T3 cells after exposure to 25 uM 1-methylspermine; format: functional, cell-based; settings: Mus musculus; outline: as §3
[39] = tested on: HT-29; test: Compound level in 72 h DFMO (5 mM)-treated HT-29 cells after exposure to 25 uM spermidine; format: functional, cell-based; settings: Homo sapiens
[40] = tested on: SV3T3; settings: Mus musculus; remark: listed apart in the source
[41] = tested on: L1210; test: Compound level in 72 hr DFMO (5 mM)-treated L1210 cells after exposure to 10 uM 1-methylspermine; format: functional, cell-based; settings: Mus musculus; outline: as §2
[42] = tested on: L1210; test: Compound level in 72 hr DFMO (5 mM)-treated L1210 cells after exposure to 10 uM spermidine; format: functional, cell-based; settings: Mus musculus; outline: as §2
[43] = tested on: SV3T3; test: Compound level in SV3T3 cells after 96 hr; format: functional, cell-based; settings: Mus musculus
[44] = tested on: SV3T3; settings: Mus musculus; remark: listed apart in the source

With CC(N)CCNCCCCNCCC(C)N (stereo not drawn) the tR [1] was 40.9 min, the Level (nM (mg of protein)-1) [2] was 17.3 and the Level (nM (mg of protein)-1) [3] was 18.2. For the same compound, the Level (nM (mg of protein)-1) [4] was 4.2, the Level (nM (mg of protein)-1) [5] was 24.8 and the Level (nM (mg of protein)-1) [6] was 29.4. The Level (nM (mg of protein)-1) [7] was 61.9.

NCCCNCCCCNCCCN [SPERMINE] showed a Level (nM (mg of protein)-1) [8] of 0.4, a Level (nM (mg of protein)-1) [9] of 3.8 and a Level (nM (mg of protein)-1) [10] of 3.8. It also gave a Level (nM (mg of protein)-1) [11] of 1.1, a tR [1] of 40 min and a Level (nM (mg of protein)-1) [12] of 20.6. For the same compound, the Level (nM (mg of protein)-1) [13] was 10.5, the Level (nM (mg of protein)-1) [14] was 21.5 and the Level (nM (mg of protein)-1) [15] was 0.8. The Level (nM (mg of protein)-1) [16] was 35.6, the Level (nM (mg of protein)-1) [2] was 0.7 and the Level (nM (mg of protein)-1) [17] was 3.5. For the same compound, the Level (nM (mg of protein)-1) [3] was 0.9, the Level (nM (mg of protein)-1) [18] was 0.3 and the Level (nM (mg of protein)-1) [19] was 10.3. For the same compound, the Level (nM (mg of protein)-1) [20] was 4.4, the Level (nM (mg of protein)-1) [21] was 0.7 and the Level (nM (mg of protein)-1) [22] was 9.1. For the same compound, the Level (nM (mg of protein)-1) [23] was 13.4, the Level (nM (mg of protein)-1) [24] was 9.5 and the Level (nM (mg of protein)-1) [4] was 7.8. For the same compound, the Level (nM (mg of protein)-1) [25] was 1.1, the Level (nM (mg of protein)-1) [26] was 0.3 and the Level (nM (mg of protein)-1) [27] was 5.4 and 7.1. The Level (nM (mg of protein)-1) [5] was 1, the Level (nM (mg of protein)-1) [28] was 21.5 and the Level (nM (mg of protein)-1) [29] was 1.2. For the same compound, the Level (nM (mg of protein)-1) [30] was 9.3 and 7.8, the Level (nM (mg of protein)-1) [6] was 3.3 and the Level (nM (mg of protein)-1) [7] was 3.2. The Level (nM (mg of protein)-1) [31] was 7.3, the Level (nM (mg of protein)-1) [32] was 21.7 and the Level (nM (mg of protein)-1) [33] was 7.7. The Level (nM (mg of protein)-1) [34] was 13.5, the Level (nM (mg of protein)-1) [35] was 31.5 and the Level (nM (mg of protein)-1) [36] was 24.5. It also gave a Level (nM (mg of protein)-1) [37] of 17.8, a Level (nM (mg of protein)-1) [38] of 0.8 and a Level (nM (mg of protein)-1) [39] of 9. For the same compound, the Level (nM (mg of protein)-1) [40] was 14.3, the Level (nM (mg of protein)-1) [41] was 1.7 and the Level (nM (mg of protein)-1) [42] was 16.3. The Level (nM (mg of protein)-1) [43] was 7.1 and the Level (nM (mg of protein)-1) [44] was 11.5.

In the case of CC(N)CCNCCCCN (stereo not drawn), the Level (nM (mg of protein)-1) [8] is reported as 26.8, the Level (nM (mg of protein)-1) [9] is reported as 11.8 and the Level (nM (mg of protein)-1) [11] is reported as 13.3. It also gave a tR [1] of 34.5 min, a Level (nM (mg of protein)-1) [17] of 0.6 and a Level (nM (mg of protein)-1) [18] of 2.7. It also gave a Level (nM (mg of protein)-1) [21] of 0.2, a Level (nM (mg of protein)-1) [25] of 67.2 and a Level (nM (mg of protein)-1) [26] of 31.2. For the same compound, the Level (nM (mg of protein)-1) [29] was 16.8, the Level (nM (mg of protein)-1) [6] was 1.2 and the Level (nM (mg of protein)-1) [38] was 0.4.
